In ChEMBL document CHEMBL5247575 (J Med Chem, 2018):

How the values were obtained:
Format in all cases: functional
[1] = tested on: Klebsiella pneumoniae; assay: Synergistic antibacterial activity against Klebsiella pneumoniae 729/1679 producing KPC-3 assessed as cefepime MIC at 8 ug/ml by broth microdilution method; settings: dose 8 µg/ml
How it was run: (§1)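 Broth microdilution per CLSI guidelines, using custom frozen panels. […] Each partner drug was also tested alone. MICs were run in triplicate and the modal value is reported.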

[2] = tested on: Acinetobacter baumannii; assay: Synergistic antibacterial activity against Acinetobacter baumannii PR323 producing OXA-24/40 assessed as meropenem MIC at 4 ug/ml by broth microdilution method; settings: dose 4 µg/ml
[3] = tested on: Acinetobacter baumannii; assay: Synergistic antibacterial activity against ADC deleted Acinetobacter baumannii assessed as meropenem MIC at 8 ug/ml by broth microdilution method; settings: dose 8 µg/ml
[4] = tested on: Klebsiella pneumoniae; assay: Synergistic antibacterial activity against Klebsiella pneumoniae jefferson 1775 producing OXA-48 assessed as cefepime MIC at 8 ug/ml by broth microdilution method; settings: dose 8 µg/ml
[5] = tested on: Escherichia coli; assay: Synergistic antibacterial activity against Escherichia coli DH10B transfected with pBR322-catI-KPC-2 assessed as cefepime MIC at 4 ug/ml by broth microdilution method; settings: dose 4 µg/ml; how it was run: as §1
[6] = tested on: Escherichia coli; assay: Synergistic antibacterial activity against Escherichia coli DH10B transfected with pBC SK (-) PDC-3 assessed as cefepime MIC at 8 ug/ml by broth microdilution method; settings: dose 8 µg/ml; how it was run: as §1
[7] = tested on: Escherichia coli; assay: Antibacterial activity against Escherichia coli DH10B transfected with pBC SK (-) KPC-3 by broth microdilution method
[8] = tested on: Klebsiella pneumoniae; assay: Synergistic antibacterial activity against Klebsiella pneumoniae CAV 1636 producing OXA-181 assessed as cefepime MIC at 4 ug/ml by broth microdilution method; settings: dose 4 µg/ml
[9] = tested on: Klebsiella pneumoniae; assay: Synergistic antibacterial activity against Klebsiella pneumoniae 11978 producing OXA-48 assessed as meropenem MIC at 8 ug/ml by broth microdilution method; settings: dose 8 µg/ml; how it was run: as §1
[10] = tested on: Klebsiella pneumoniae; assay: Synergistic antibacterial activity against Klebsiella pneumoniae 1084/1957 producing KPC-3 assessed as meropenem MIC at 8 ug/ml by broth microdilution method; settings: dose 8 µg/ml; how it was run: as §1
[11] = tested on: Escherichia coli; assay: Antibacterial activity against Escherichia coli DH10B transfected with pBC SK (-) OXA-48 by broth microdilution method
[12] = tested on: Acinetobacter baumannii; assay: Synergistic antibacterial activity against Acinetobacter baumannii PR319 producing OXA-23/24/40 assessed as meropenem MIC at 8 ug/ml by broth microdilution method; settings: dose 8 µg/ml
[13] = tested on: Acinetobacter baumannii; assay: Synergistic antibacterial activity against Acinetobacter baumannii PR476 producing OXA-24/40 assessed as cefepime MIC at 8 ug/ml by broth microdilution method; settings: dose 8 µg/ml
[14] = tested on: Klebsiella pneumoniae; assay: Synergistic antibacterial activity against Klebsiella pneumoniae NY BS producing OXA-232 assessed as meropenem MIC at 4 ug/ml by broth microdilution method; settings: dose 4 µg/ml
[15] = tested on: Acinetobacter baumannii; assay: Synergistic antibacterial activity against Acinetobacter baumannii PR359 producing OXA-23 assessed as meropenem MIC at 8 ug/ml by broth microdilution method; settings: dose 8 µg/ml
How it was run: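 Broth microdilution per CLSI guidelines in frozen panels. Test compound held at fixed 8 mg/L while the partner β-lactam concentration was increased. Run in triplicate; modal MIC reported.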

[16] = tested on: Pseudomonas aeruginosa; assay: Synergistic antibacterial activity against Pseudomonas aeruginosa 795 assessed as cefepime MIC at 8 ug/ml by broth microdilution method; settings: dose 8 µg/ml
[17] = tested on: Klebsiella pneumoniae; assay: Synergistic antibacterial activity against Klebsiella pneumoniae 972/1910 producing KPC-3 assessed as cefepime MIC at 8 ug/ml by broth microdilution method; settings: dose 8 µg/ml
[18] = tested on: Pseudomonas aeruginosa; assay: Synergistic antibacterial activity against Pseudomonas aeruginosa 715 assessed as cefepime MIC at 4 ug/ml by broth microdilution method; settings: dose 4 µg/ml
[19] = tested on: Acinetobacter baumannii; assay: Synergistic antibacterial activity against Acinetobacter baumannii PR440 producing OXA-23/24/40 assessed as cefepime MIC at 8 ug/ml by broth microdilution method; settings: dose 8 µg/ml
[20] = tested on: Klebsiella pneumoniae; assay: Synergistic antibacterial activity against Klebsiella pneumoniae CAV 1636 producing OXA-181 assessed as meropenem MIC at 8 ug/ml by broth microdilution method; settings: dose 8 µg/ml
[21] = tested on: Acinetobacter baumannii; assay: Synergistic antibacterial activity against ADC deleted Acinetobacter baumannii transfected with pWH1266 producing OXA-24/40 assessed as cefepime MIC at 8 ug/ml by broth microdilution method; settings: dose 8 µg/ml
[22] = tested on: Klebsiella pneumoniae; assay: Synergistic antibacterial activity against Klebsiella pneumoniae 1354/2241 producing KPC-3 assessed as meropenem MIC at 8 ug/ml by broth microdilution method; settings: dose 8 µg/ml; how it was run: as §1
[23] = tested on: Acinetobacter baumannii; assay: Synergistic antibacterial activity against Acinetobacter baumannii PR319 producing OXA-23/24/40 assessed as cefepime MIC at 4 ug/ml by broth microdilution method; settings: dose 4 µg/ml
[24] = tested on: Acinetobacter baumannii; assay: Synergistic antibacterial activity against Acinetobacter baumannii PR408 producing OXA-24/40 assessed as meropenem MIC at 4 ug/ml by broth microdilution method; settings: dose 4 µg/ml
[25] = tested on: Pseudomonas aeruginosa; assay: Synergistic antibacterial activity against Pseudomonas aeruginosa 795 assessed as meropenem MIC at 4 ug/ml by broth microdilution method; settings: dose 4 µg/ml
[26] = tested on: Klebsiella pneumoniae; assay: Synergistic antibacterial activity against Klebsiella pneumoniae 11978 producing OXA-48 assessed as meropenem MIC at 4 ug/ml by broth microdilution method; settings: dose 4 µg/ml; how it was run: as §1
[27] = tested on: Acinetobacter baumannii; assay: Synergistic antibacterial activity against ADC deleted Acinetobacter baumannii transfected with pWH1266 OXA-23 assessed as meropenem MIC at 4 ug/ml by broth microdilution method; settings: dose 4 µg/ml
[28] = tested on: Klebsiella pneumoniae; assay: Synergistic antibacterial activity against Klebsiella pneumoniae 776/1742 producing KPC-2 assessed as cefepime MIC at 8 ug/ml by broth microdilution method; settings: dose 8 µg/ml
[29] = tested on: Klebsiella pneumoniae; assay: Synergistic antibacterial activity against Klebsiella pneumoniae jefferson 1775 producing OXA-48 assessed as cefepime MIC at 4 ug/ml by broth microdilution method; settings: dose 4 µg/ml
[30] = tested on: Acinetobacter baumannii; assay: Synergistic antibacterial activity against Acinetobacter baumannii PR323 producing OXA-24/40 assessed as meropenem MIC at 8 ug/ml by broth microdilution method; settings: dose 8 µg/ml
[31] = tested on: Acinetobacter baumannii; assay: Synergistic antibacterial activity against Acinetobacter baumannii PR476 producing OXA-24/40 assessed as meropenem MIC at 4 ug/ml by broth microdilution method; settings: dose 4 µg/ml
[32] = tested on: Klebsiella pneumoniae; assay: Synergistic antibacterial activity against Klebsiella pneumoniae 776/1742 producing KPC-2 assessed as meropenem MIC at 4 ug/ml by broth microdilution method; settings: dose 4 µg/ml
[33] = tested on: Acinetobacter baumannii; assay: Synergistic antibacterial activity against Acinetobacter baumannii PR448 producing OXA-23 assessed as meropenem MIC at 8 ug/ml by broth microdilution method; settings: dose 8 µg/ml
[34] = tested on: Klebsiella pneumoniae; assay: Synergistic antibacterial activity against Klebsiella pneumoniae 1108/1989 producing KPC-3 assessed as cefepime MIC at 8 ug/ml by broth microdilution method; settings: dose 8 µg/ml; how it was run: as §1
[35] = tested on: Pseudomonas aeruginosa; assay: Antibacterial activity against Pseudomonas aeruginosa CL232 by broth microdilution method
[36] = tested on: Escherichia coli; assay: Synergistic antibacterial activity against Escherichia coli DH10B transfected with pBC SK (-) KPC-3 assessed as cefepime MIC at 4 ug/ml by broth microdilution method; settings: dose 4 µg/ml
[37] = tested on: Klebsiella pneumoniae; assay: Synergistic antibacterial activity against Klebsiella pneumoniae jefferson 1773 producing OXA-181 assessed as cefepime MIC at 4 ug/ml by broth microdilution method; settings: dose 4 µg/ml
[38] = tested on: Klebsiella pneumoniae; assay: Synergistic antibacterial activity against Klebsiella pneumoniae 440/1360 producing KPC-2 assessed as meropenem MIC at 4 ug/ml by broth microdilution method; settings: dose 4 µg/ml; how it was run: as §1
[39] = tested on: Pseudomonas aeruginosa; assay: Synergistic antibacterial activity against Pseudomonas aeruginosa 776 assessed as cefepime MIC at 4 ug/ml by broth microdilution method; settings: dose 4 µg/ml

| Structure (SMILES) | MIC [1] | MIC [2] | MIC [3] | MIC [4] | MIC [5] | MIC [6] | MIC [8] | MIC [9] | MIC [10] | MIC [12] | MIC [13] | MIC [14] | MIC [15] | MIC [16] | MIC [17] | MIC [19] | MIC [20] | MIC [21] | MIC [22] | MIC [24] | also measured |
| --- | --- | --- | --- | --- | --- | --- | --- | --- | --- | --- | --- | --- | --- | --- | --- | --- | --- | --- | --- | --- | --- |
| N#C[C@@H]1CC[C@@H]2CN1C(=O)N2OS(=O)(=O)[O-].[Na+] | 0.25 µg/mL | 16 µg/mL | ≤ 0.12 µg/mL | ≤ 0.12 µg/mL | ≤ 0.12 µg/mL | ≤ 0.12 µg/mL | 0.5 µg/mL | ≤ 0.12 µg/mL | ≤ 0.12 µg/mL | > 16 µg/mL | 2 µg/mL | 0.25 µg/mL | 4 µg/mL | > 16 µg/mL | 0.25 µg/mL | > 16 µg/mL | ≤ 0.12 µg/mL | 16 µg/mL | ≤ 0.12 µg/mL | > 16 µg/mL | MIC [7]: > 16 µg/mL; MIC [11]: > 16 µg/mL; MIC [18]: 16 µg/mL; MIC [23]: > 16 µg/mL; MIC [25]: 16 µg/mL; MIC [26]: ≤ 0.12 µg/mL; MIC [27]: 16 µg/mL; MIC [28]: 1 µg/mL; MIC [29]: ≤ 0.12 µg/mL; MIC [30]: 16 µg/mL; MIC [31]: 0.25 µg/mL; MIC [32]: 0.5 µg/mL; MIC [33]: 1 µg/mL; MIC [34]: ≤ 0.12 µg/mL; MIC [35]: > 16 µg/mL; MIC [36]: ≤ 0.12 µg/mL; MIC [37]: 1 µg/mL; MIC [38]: ≤ 0.12 µg/mL |
| O=C(NNC(=O)[C@@H]1CC[C@@H]2CN1C(=O)N2OS(=O)(=O)O)[C@@H]1CCNC1 | ≤ 0.12 µg/mL | > 16 µg/mL | ≤ 0.12 µg/mL | ≤ 0.12 µg/mL | ≤ 0.12 µg/mL | ≤ 0.12 µg/mL | ≤ 0.12 µg/mL | ≤ 0.12 µg/mL | ≤ 0.12 µg/mL | > 16 µg/mL | 2 µg/mL | ≤ 0.12 µg/mL | > 16 µg/mL | ≤ 0.12 µg/mL | ≤ 0.12 µg/mL | > 16 µg/mL | ≤ 0.12 µg/mL | 16 µg/mL | ≤ 0.12 µg/mL | > 16 µg/mL | MIC [39]: 16 µg/mL; MIC [28]: ≤ 0.12 µg/mL; MIC [29]: ≤ 0.12 µg/mL; MIC [30]: > 16 µg/mL; MIC [31]: 0.25 µg/mL; MIC [32]: ≤ 0.12 µg/mL; MIC [33]: > 16 µg/mL; MIC [34]: ≤ 0.12 µg/mL; MIC [36]: ≤ 0.12 µg/mL; MIC [37]: ≤ 0.12 µg/mL; MIC [38]: ≤ 0.12 µg/mL |
